In ChEMBL document CHEMBL5058577, “EUbOPEN Chemogenomics Library 2 (Multiplex)” (2022):

Test system: HEK-293T
Experiment: Multiplex assay against HEK293T
Type: toxicity, cell-based
Settings: human
Outline: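 Live cells were stained at seeding with Hoechst33342, BioTracker Green Microtubule Cytoskeleton Dye, MitoTracker Red and Annexin V Alexa Fluor 680. Following compound addition, they were imaged on a CQ1 microscope at 37°C and 5% CO2 and gated by CellPathfinder machine learning into Hoechst high-intensity objects or normal cells, with normal cells split into healthy, pyknosed or fragmented nuclei and pyknosed cells into mitotic or apoptotic. Tubulin, mitochondrial-mass and membrane-permeability phenotypes are per cents of healthy-nucleus cells.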

[1] = 12 h, 1 µM, compound concentration 1 uM, replicate 1
[2] = 12 h, 1 µM, compound concentration 1 uM, replicate 2
[3] = 12 h, 10 µM, compound concentration 10 uM, replicate 1
[4] = 12 h, 10 µM, compound concentration 10 uM, replicate 2
[5] = 24 h, 1 µM, compound concentration 1 uM, replicate 1
[6] = 24 h, 1 µM, compound concentration 1 uM, replicate 2
[7] = 24 h, 10 µM, compound concentration 10 uM, replicate 1
[8] = 24 h, 10 µM, compound concentration 10 uM, replicate 2
[9] = 48 h, 1 µM, compound concentration 1 uM, replicate 1
[10] = 48 h, 1 µM, compound concentration 1 uM, replicate 2
[11] = 48 h, 10 µM, compound concentration 10 uM, replicate 1
[12] = 48 h, 10 µM, compound concentration 10 uM, replicate 2

CCCCCC(O)/C=C/[C@H]1C(=O)CC(O)C1C/C=C\CCCC(=O)O (stereo not given in full)
Population Apoptotic (%) [1]: 29%
Population Fragmented Nuclei (%) [1]: 8%
Population Healthy Nuclei (%) [1]: 80%
Population Hoechst High Intensity Objects (%) [1]: 8%
Population Membrane Permeable-Phenotype (%) [1]: 0%
Population Mitochondria Different-Phenotype (%) [1]: 44%
Population Mitotic Cells (%) [1]: 70%
Population Normal (%) [1]: 91%
Population Pyknosed Nuclei (%) [1]: 11%
Population Tubulin-Different-Phenotype (%) [1]: 23%
Total Cell Count [1]: 409
Population Apoptotic (%) [2]: 39%
Population Fragmented Nuclei (%) [2]: 7%
Population Healthy Nuclei (%) [2]: 83%
Population Hoechst High Intensity Objects (%) [2]: 6%
Population Mitochondria Different-Phenotype (%) [2]: 56%
Population Mitotic Cells (%) [2]: 60%
Population Normal (%) [2]: 93%
Population Pyknosed Nuclei (%) [2]: 9%
Population Tubulin-Different-Phenotype (%) [2]: 20%
Total Cell Count [2]: 383
Population Apoptotic (%) [3]: 48%
Population Fragmented Nuclei (%) [3]: 6%
Population Healthy Nuclei (%) [3]: 79%
Population Hoechst High Intensity Objects (%) [3]: 9%
Population Membrane Permeable-Phenotype (%) [3]: 0%
Population Mitochondria Different-Phenotype (%) [3]: 48%
Population Mitotic Cells (%) [3]: 51%
Population Normal (%) [3]: 90%
Population Pyknosed Nuclei (%) [3]: 14%
Population Tubulin-Different-Phenotype (%) [3]: 31%
Total Cell Count [3]: 409
Population Apoptotic (%) [4]: 54%
Population Healthy Nuclei (%) [4]: 77%
Population Hoechst High Intensity Objects (%) [4]: 7%
Population Mitochondria Different-Phenotype (%) [4]: 59%
Population Mitotic Cells (%) [4]: 46%
Population Normal (%) [4]: 92%
Population Pyknosed Nuclei (%) [4]: 15%
Population Tubulin-Different-Phenotype (%) [4]: 25%
Total Cell Count [4]: 343
Population Apoptotic (%) [5]: 40%
Population Fragmented Nuclei (%) [5]: 8%
Population Healthy Nuclei (%) [5]: 83%
Population Hoechst High Intensity Objects (%) [5]: 3%
Population Membrane Permeable-Phenotype (%) [5]: 1%
Population Mitochondria Different-Phenotype (%) [5]: 22%
Population Mitotic Cells (%) [5]: 59%
Population Normal (%) [5]: 96%
Population Pyknosed Nuclei (%) [5]: 8%
Population Tubulin-Different-Phenotype (%) [5]: 11%
Total Cell Count [5]: 611
Population Apoptotic (%) [6]: 44%
Population Fragmented Nuclei (%) [6]: 7%
Population Healthy Nuclei (%) [6]: 84%
Population Hoechst High Intensity Objects (%) [6]: 7%
Population Membrane Permeable-Phenotype (%) [6]: 0%
Population Mitochondria Different-Phenotype (%) [6]: 41%
Population Mitotic Cells (%) [6]: 55%
Population Normal (%) [6]: 92%
Population Pyknosed Nuclei (%) [6]: 7%
Population Tubulin-Different-Phenotype (%) [6]: 14%
Total Cell Count [6]: 492
Population Apoptotic (%) [7]: 27%
Population Fragmented Nuclei (%) [7]: 10%
Population Healthy Nuclei (%) [7]: 75%
Population Hoechst High Intensity Objects (%) [7]: 4%
Population Membrane Permeable-Phenotype (%) [7]: 0%
Population Mitochondria Different-Phenotype (%) [7]: 29%
Population Mitotic Cells (%) [7]: 72%
Population Normal (%) [7]: 95%
Population Pyknosed Nuclei (%) [7]: 13%
Population Tubulin-Different-Phenotype (%) [7]: 16%
Total Cell Count [7]: 523
Population Apoptotic (%) [8]: 44%
Population Fragmented Nuclei (%) [8]: 9%
Population Healthy Nuclei (%) [8]: 77%
Population Hoechst High Intensity Objects (%) [8]: 9%
Population Mitochondria Different-Phenotype (%) [8]: 50%
Population Mitotic Cells (%) [8]: 55%
Population Normal (%) [8]: 90%
Population Tubulin-Different-Phenotype (%) [8]: 21%
Total Cell Count [8]: 388
Population Apoptotic (%) [9]: 29%
Population Fragmented Nuclei (%) [9]: 12%
Population Healthy Nuclei (%) [9]: 79%
Population Hoechst High Intensity Objects (%) [9]: 1%
Population Membrane Permeable-Phenotype (%) [9]: 1%
Population Mitochondria Different-Phenotype (%) [9]: 20%
Population Mitotic Cells (%) [9]: 70%
Population Normal (%) [9]: 98%
Population Pyknosed Nuclei (%) [9]: 7%
Population Tubulin-Different-Phenotype (%) [9]: 8%
Total Cell Count [9]: 864
Population Apoptotic (%) [10]: 30%
Population Fragmented Nuclei (%) [10]: 13%
Population Healthy Nuclei (%) [10]: 81%
Population Hoechst High Intensity Objects (%) [10]: 3%
Population Membrane Permeable-Phenotype (%) [10]: 2%
Population Mitochondria Different-Phenotype (%) [10]: 19%
Population Mitotic Cells (%) [10]: 69%
Population Normal (%) [10]: 96%
Population Pyknosed Nuclei (%) [10]: 5%
Population Tubulin-Different-Phenotype (%) [10]: 7%
Total Cell Count [10]: 775
Population Apoptotic (%) [11]: 22%
Population Fragmented Nuclei (%) [11]: 12%
Population Healthy Nuclei (%) [11]: 79%
Population Hoechst High Intensity Objects (%) [11]: 1%
Population Membrane Permeable-Phenotype (%) [11]: 0%
Population Mitochondria Different-Phenotype (%) [11]: 17%
Population Mitotic Cells (%) [11]: 77%
Population Normal (%) [11]: 98%
Population Pyknosed Nuclei (%) [11]: 8%
Population Tubulin-Different-Phenotype (%) [11]: 7%
Total Cell Count [11]: 815
Population Apoptotic (%) [12]: 51%
Population Fragmented Nuclei (%) [12]: 10%
Population Healthy Nuclei (%) [12]: 80%
Population Hoechst High Intensity Objects (%) [12]: 3%
Population Mitochondria Different-Phenotype (%) [12]: 26%
Population Mitotic Cells (%) [12]: 48%
Population Normal (%) [12]: 96%
Population Tubulin-Different-Phenotype (%) [12]: 8%
Total Cell Count [12]: 544
